Assay results reported in ChEMBL document CHEMBL4251637, “Picolyl amides of betulinic acid as antitumor agents causing tumor cell apoptosis” (Eur J Med Chem, 2018).
Calls of active or inactive are those of the source. The rule behind the calls is not given here.

Legend:
CCRF-CEM = assay: Cytotoxicity against human CEM cells after 72 hrs by calcein-AM dye based fluorescence assay; format: functional, cell-based
Procedure, shortened: (§1)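 Cells from ATCC, grown in DMEM with 10% fetal bovine serum, 2 mM L-glutamine and 1% penicillin-streptomycin at 37 °C, 5% CO2, humidified, and passaged by trypsinization two or three times weekly. Compound exposure lasted 72 h and the read-out was IC50 (µM).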

MCF7 = assay: Cytotoxicity against human MCF7 cells after 72 hrs by calcein-AM dye based fluorescence assay; format: functional, cell-based; details: MCF7, 72 h; procedure, shortened: as §1
HeLa = assay: Cytotoxicity against human HeLa cells after 72 hrs by calcein-AM dye based fluorescence assay; format: functional, cell-based; procedure, shortened: as §1
G-361 [1] = assay: Cytotoxicity against human G361 cells after 72 hrs by calcein-AM dye based fluorescence assay; format: functional, cell-based; details: G-361, 72 h; procedure, shortened: as §1
BJ = assay: Cytotoxicity against human BJ cells after 72 hrs by calcein-AM dye based fluorescence assay; format: cell-based; procedure, shortened: as §1
[2] = Therapeutic index, ratio of IC50 for human BJ cells to IC50 for human G361 cells; format: toxicity; details: BJ cells versus G361 cells, read-out: Ratio IC50
Procedure, shortened: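 Therapeutic index is IC50 in normal BJ fibroblasts divided by IC50 in G-361 melanoma cells. Both IC50 values come from the 72 h cytotoxicity test, with cells grown in DMEM with 10% FBS, 2 mM L-glutamine and antibiotics at 37 °C, 5% CO2.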

G-361 [3] = assay: Cell cycle arrest in human G361 cells assessed as increase in accumulation at sub-G1 phase at 0.5 to 25 uM after 24 hrs by propidium iodide staining-based flow cytometry; format: functional
Procedure, shortened: (§2)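 G-361 melanoma cells grown in DMEM with 10% FBS, 2 mM L-glutamine and penicillin-streptomycin at 37 °C, 5% CO2. Cells were seeded and left 24 h, then treated with 0.5, 2.5, 12.5 or 25 µM for 24 h. Trypsinized cells were fixed and stained with 0.1% Triton X-100, 0.2 mg/mL RNase A and 10 µg/mL propidium iodide in PBS. DNA content was read by flow cytometry and phases quantified from histograms; three repeats.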

G-361 [4] = assay: Cell cycle arrest in human G361 cells assessed as increase in accumulation at G0/G1 phase at 0.5 to 25 uM after 24 hrs by propidium iodide staining-based flow cytometry; format: functional; procedure, shortened: as §2
G-361 [5] = assay: Cell cycle arrest in human G361 cells assessed as reduction in accumulation at G2/M phase at 0.5 to 25 uM after 24 hrs by propidium iodide staining-based flow cytometry; format: functional; procedure, shortened: as §2
G-361 [6] = assay: Induction of apoptosis in human G361 cells assessed as increase in cleaved caspase-7 expression at 0.5 to 25 uM after 24 hrs by Western blot analysis; format: functional, cell-based
Procedure, shortened: (§3)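 G-361 cells seeded in 100-mm dishes at 1.5 × 10⁶ cells/mL and stabilized 24 h, then treated 24 h with 0.5–25 µM; DMSO vehicle controls. Lysed in RIPA buffer pH 7.4 and protein measured by Bradford. Run on 10% or 12% SDS-PAGE, blotted to nitrocellulose, probed overnight with primary antibodies, then HRP secondary and chemiluminescence. β-actin loading control, compared with untreated cells; three repeats.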

G-361 [7] = assay: Induction of apoptosis in human G361 cells assessed as increase in cleaved PARP expression at 0.5 to 25 uM after 24 hrs by Western blot analysis; format: functional, cell-based; procedure, shortened: as §3
G-361 [8] = assay: Induction of apoptosis in human G361 cells assessed as downregulation of phosphorylated Rb expression at 12.5 to 25 uM after 24 hrs by Western blot analysis; format: functional, cell-based; procedure, shortened: as §3
G-361 [9] = assay: Induction of apoptosis in human G361 cells assessed as downregulation of total Rb expression at 12.5 to 25 uM after 24 hrs by Western blot analysis; format: functional, cell-based; procedure, shortened: as §3
G-361 [10] = assay: Induction of apoptosis in human G361 cells assessed as effect on Bcl2 expression level at 0.5 to 25 uM after 24 hrs by Western blot analysis; format: functional, cell-based; procedure, shortened: as §3
G-361 [11] = assay: Induction of apoptosis in human G361 cells assessed as effect on Mcl1 expression level at 0.5 to 25 uM after 24 hrs by Western blot analysis; format: functional, cell-based; procedure, shortened: as §3
G-361 [12] = assay: Induction of apoptosis in human G361 cells assessed as effect on p53 protein expression level at 0.5 to 25 uM after 24 hrs by Western blot analysis; format: functional, cell-based; procedure, shortened: as §3
[13] = molecular target: Mitogen-activated protein kinase; ERK1/ERK2 (Homo sapiens) (UniProt P27361+P28482); assay: Inhibition of ERK1/2 phosphorylation at Thr202/Tyr204 in human G361 cells at 12.5 to 25 uM after 24 hrs by Western blotting analysis relative to control; format: cell-based; procedure, shortened: as §3
Sequence of Mitogen-activated protein kinase; ERK1/ERK2 (Homo sapiens) (P27361 whole entry, looked up): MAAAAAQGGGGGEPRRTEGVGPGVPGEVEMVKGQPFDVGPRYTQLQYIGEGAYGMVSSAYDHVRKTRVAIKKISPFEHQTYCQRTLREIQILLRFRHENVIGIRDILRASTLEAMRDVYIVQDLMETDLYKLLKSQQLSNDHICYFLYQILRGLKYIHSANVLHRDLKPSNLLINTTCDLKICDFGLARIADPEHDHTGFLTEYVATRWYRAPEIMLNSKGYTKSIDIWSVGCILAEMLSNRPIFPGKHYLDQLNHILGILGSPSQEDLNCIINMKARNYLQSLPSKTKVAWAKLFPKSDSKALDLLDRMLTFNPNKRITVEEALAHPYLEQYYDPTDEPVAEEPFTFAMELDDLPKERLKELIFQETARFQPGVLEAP
Sequence of Mitogen-activated protein kinase; ERK1/ERK2 (Homo sapiens) (P28482 whole entry, looked up): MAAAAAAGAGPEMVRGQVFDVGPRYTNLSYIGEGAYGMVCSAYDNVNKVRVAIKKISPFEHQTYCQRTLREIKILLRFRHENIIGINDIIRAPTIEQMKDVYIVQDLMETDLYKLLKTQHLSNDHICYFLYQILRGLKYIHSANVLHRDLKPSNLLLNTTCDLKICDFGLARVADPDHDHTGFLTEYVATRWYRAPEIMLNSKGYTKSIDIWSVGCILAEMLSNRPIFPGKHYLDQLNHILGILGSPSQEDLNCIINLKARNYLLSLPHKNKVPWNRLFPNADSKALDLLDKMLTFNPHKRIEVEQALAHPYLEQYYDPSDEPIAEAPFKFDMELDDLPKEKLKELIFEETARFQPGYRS

G-361 [14] = assay: Induction of apoptosis in human G361 cells assessed as increase in caspase-3/7 activity using Ac-DEVD-AMC as substrate at 25 uM after 24 hrs by fluorescence assay relative to control; format: functional
Procedure, shortened: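 Treated G-361 cells (0.5–25 µM, 24 h) were extracted on ice in CHAPS/HEPES buffer pH 7.4 with protease inhibitors, and lysates equalized by Bradford protein. Incubated 1 h with Ac-DEVD-AMC in PIPES/DTT buffer pH 7.3; Ac-DEVD-CHO lysates served as negative control. Fluorescence read at 346/442 nm and expressed as fold over untreated control. Three experiments in triplicate; one-way ANOVA.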

G-361 [15] = assay: Effect on total p44/42 level in human G361 cells at 0.5 to 25 uM after 24 hrs by Western blot analysis; format: cell-based; details: g-361, 24 h; procedure, shortened: as §3

Row | Structure (SMILES) | IC50 (CCRF-CEM) | IC50 (MCF7) | IC50 (HeLa) | IC50 (G-361 [1]) | IC50 (BJ) | selectivity ratio [2] | Activity (G-361 [3]) | Activity (G-361 [4]) | Activity (G-361 [5]) | Activity (G-361 [6]) | Activity (G-361 [7]) | Activity (G-361 [8]) | Activity (G-361 [9]) | Activity (G-361 [10]) | Activity (G-361 [11]) | Activity (G-361 [12]) | inhibition [13] | fold change (FC) (G-361 [14]) | Activity (G-361 [15]) | Activity (G-361 [14])
1 | C=C(C)[C@@H]1CC[C@]2(C(=O)NCc3ccncc3)CC[C@]3(C)[C@H](CC[C@@H]4[C@@]5(C)CC[C@H](O)C(C)(C)[C@@H]5CC[C@]43C)[C@@H]12 | 18.6 µM | 21.1 µM | 14.8 µM | 11.6 µM | 11.2 µM | 1 |  |  |  |  |  |  |  |  |  |  |  |  |  | 
2 | C=C(C)[C@@H]1CC[C@]2(C(=O)NCc3cccnc3)CC[C@]3(C)[C@H](CC[C@@H]4[C@@]5(C)CC[C@H](O)C(C)(C)[C@@H]5CC[C@]43C)[C@@H]12 | 25.3 µM | 38.7 µM | 23.6 µM | 18.1 µM | 17.5 µM | 1 |  |  |  |  |  |  |  |  |  |  |  |  |  | 
3 | C=C(C)[C@@H]1CC[C@]2(C(=O)O)CC[C@]3(C)[C@H](CC[C@@H]4[C@@]5(C)CC[C@H](OC(=O)CCC(=O)NCc6cccnc6)C(C)(C)[C@@H]5CC[C@]43C)[C@@H]12 | 6.5 µM | 1.4 µM | 2.4 µM | 0.5 µM | 50 µM | 100 | Active | Active | Active | Active | Active | Active | Active | inactive | inactive | inactive | Active | 12 | Non-Toxic | 
4 | C=C(C)[C@@H]1CC[C@]2(C(=O)O)CC[C@]3(C)[C@H](CC[C@@H]4[C@@]5(C)CC[C@H](OC(=O)CCC(=O)NCc6ccccn6)C(C)(C)[C@@H]5CC[C@]43C)[C@@H]12 | 6.9 µM | 2.2 µM | 2.3 µM | 2.4 µM | 46.2 µM | 19.3 | Active | Active | Active | Active | Active | Active | Active | inactive | inactive | inactive | Active | <=18 | Non-Toxic | 
5 | C=C(C)[C@@H]1CC[C@]2(C(=O)O)CC[C@]3(C)[C@H](CC[C@@H]4[C@@]5(C)CC[C@H](OC(=O)CCC(=O)NCc6ccncc6)C(C)(C)[C@@H]5CC[C@]43C)[C@@H]12 | 22.6 µM | > 50 µM | 40.9 µM | 32.1 µM | > 50 µM |  | inactive | inactive | inactive |  |  |  |  |  |  |  |  |  |  | inactive
6 | C=C(C)[C@@H]1CC[C@]2(C(=O)NCc3ccccn3)CC[C@]3(C)[C@H](CC[C@@H]4[C@@]5(C)CC[C@H](O)C(C)(C)[C@@H]5CC[C@]43C)[C@@H]12 | 18.6 µM | 27 µM | 14.7 µM | 16.4 µM | 15.8 µM | 1 |  |  |  |  |  |  |  |  |  |  |  |  |  | 
